Experimental data taken from ChEMBL document CHEMBL1140313, “Potent inhibitors of subgenomic hepatitis C virus RNA replication through optimization of indole-N-acetamide allosteric inhibitors of the viral NS5B polymerase” (J Med Chem, 2005).

Experiments:
[1] = Plasma clearance after intravenous administration of 1 mg/kg in dog; format: ADME, organism-based, Canis lupus familiaris; set-up: dose 1 mg/kg, route intravenous; details: read-out: Clp
In short: (§1)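 Sprague-Dawley rats and male beagle dogs, dosed as trifluoroacetate salts (mg/kg; n = 3, some n = 2). Rat vehicle: iv 20% DMSO/[…] with po PEG-400, or iv 20% DMSO/80% saline with po 50% PEG-400/50% H2O. Dog vehicle: iv 20% DMSO/40% PEG-400/40% H2O, po PEG-400. Plasma levels measured by HPLC–MS/MS; noncompartmental analysis; terminal half-life from iv.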

[2] = biological target: RNA-directed RNA polymerase (Hepacivirus hominis, UniProt O39930); assay: Inhibitory activity against hepatitis C virus NS5B polymerase enzyme; Range=6-9 nM
Sequence of RNA-directed RNA polymerase (O39930 whole entry): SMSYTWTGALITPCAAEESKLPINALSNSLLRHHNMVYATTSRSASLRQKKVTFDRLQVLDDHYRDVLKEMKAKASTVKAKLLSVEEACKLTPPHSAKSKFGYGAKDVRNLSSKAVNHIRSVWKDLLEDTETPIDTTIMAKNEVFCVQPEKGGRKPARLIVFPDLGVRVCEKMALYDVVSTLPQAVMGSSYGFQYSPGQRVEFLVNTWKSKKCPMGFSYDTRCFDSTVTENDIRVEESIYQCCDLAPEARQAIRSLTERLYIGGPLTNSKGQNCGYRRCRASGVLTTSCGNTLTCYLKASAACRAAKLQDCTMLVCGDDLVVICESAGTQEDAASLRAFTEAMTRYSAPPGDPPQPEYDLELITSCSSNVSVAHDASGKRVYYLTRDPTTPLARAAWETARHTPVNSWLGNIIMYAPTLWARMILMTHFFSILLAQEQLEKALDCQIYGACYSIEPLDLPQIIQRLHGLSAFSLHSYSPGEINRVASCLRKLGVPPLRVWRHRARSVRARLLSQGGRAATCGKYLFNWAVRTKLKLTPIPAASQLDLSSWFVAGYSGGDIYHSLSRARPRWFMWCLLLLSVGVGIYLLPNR
In short: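 Purified ΔC55 NS5B polymerase assayed with heterogenic template RNA. IC50 values come from a single experiment or are arithmetic means of multiple experiments, as footnoted; some were measured in duplicate.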

[3] = Plasma half life following 3 mg/kg iv administration in rat; format: ADME, organism-based; set-up: dose 3 mg/kg, route intravenous; in short: as §1
Huh-7 [4] = assay: Effective concentration required to inhibit replication of subgenomic HCV RNA in HUH-7 cells in the presence of 10% fetal calf serum; format: functional, cell-based; details: Homo sapiens
In short: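 Subgenomic HCV replicon in HUH-7 cells, run in medium with 10% fetal calf serum (a modification of Bartenschlager's method). EC50 was determined only for compounds giving >50% inhibition in an initial screen at a fixed 5 μM. Values are the arithmetic mean ± half-range or standard error of at least two independent determinations, or from a single experiment where noted.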

[5] = Plasma clearance in rat; format: ADME, organism-based; details: read-out: Clp; in short: as §1
Huh-7 [6] = assay: Effective concentration required to inhibit replication of subgenomic HCV RNA in HUH-7 cells in the presence of 50% normal human serum; format: functional, cell-based
In short: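 Subgenomic HCV replicon in HUH-7 cells run under high-serum conditions with 50% normal human serum in place of 10% fetal calf serum. EC50 values are the arithmetic mean ± half-range or standard error of at least two independent determinations.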

[7] = Plasma clearance in dod; format: ADME, organism-based, Canis lupus familiaris; details: dog, read-out: Clp; in short: as §1
[8] = Plasma half life following 1 mg/kg iv administration in dog; format: ADME, organism-based, Canis lupus familiaris; set-up: dose 1 mg/kg, route intravenous; in short: as §1
[9] = Oral bioavailability in rat (dose 3 mg/kg); format: ADME, organism-based; details: in vivo; in short: as §1
[10] = Oral bioavailability in dog at a dose of 2 mg/kg; format: ADME, organism-based, Canis lupus familiaris; details: in vivo; in short: as §1

clearance [1]: 9 mL/min/kg | IC50 [2]: 9 nM | half-life [3]: 3.1 h | EC50 (Huh-7 [4]): 127 nM | clearance [5]: 44 mL/min/kg | clearance [7]: 9 mL/min/kg | half-life [8]: 5 h | bioavailability [9]: 10% | bioavailability [10]: 51%
Compound: CCN(CC)C1CCN(C(=O)Cn2c(-c3ccc(Cl)cc3)c(C3CCCCC3)c3ccc(C(=O)O)cc32)CC1
EC50 (Huh-7 [6]): 454 nM
